Experimental data reported in ChEMBL document CHEMBL1135766, “Synthesis of conformationally constrained analogues of linezolid: structure-activity relationship (SAR) studies on selected novel tricyclic oxazolidinones” (2002).
Values after ≈ are worked out from the molar mass of the structure shown.

Key:
Staphylococcus aureus [1] = assay: In vitro antibacterial activity against Staphylococcus aureus ATCC 49951 (S. a. 213); format: functional
In short: (§1)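 Broth microdilution MIC per NCCLS guidelines in Mueller Hinton medium. Doubling dilutions from 256 to 1 μg/mL, inoculum (1–5) × 10⁵ CFU/mL, incubated overnight in ambient air at 35 °C. MIC is the lowest concentration giving complete growth inhibition. Linezolid and vancomycin served as controls.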

Enterococcus faecalis [2] = assay: In vitro antibacterial activity against Enterococcus faecalis NCTC 12201 (E. f. 153) vancomycin resistant; format: functional; in short: as §1
Enterococcus faecium = assay: In vitro antibacterial activity against Enterococcus faecium ATCC 12202 (E.fm 154) vancomycin resistant; format: functional, enterococcus fecium; in short: as §1
Staphylococcus aureus [3] = assay: In vitro antibacterial activity against methicillin resistant Staphylococcus aureus ATCC 33591 (S. a. 019); format: functional; in short: as §1
Staphylococcus aureus [4] = assay: In vitro antibacterial activity against Staphylococcus aureus ATCC 29213 (S. a. 035); format: functional
In short: (§2)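 Broth microdilution per NCCLS guidelines in Mueller Hinton medium. Doubling dilutions 256–1 μg/mL; inoculum (1–5) × 10⁵ CFU/mL; plates incubated overnight at 35 °C in ambient air. MIC read as the lowest concentration giving complete growth inhibition. Linezolid and vancomycin served as controls.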

Enterococcus faecalis [5] = assay: In vitro antibacterial activity against Enterococcus faecalis ATCC 29212 (E. f. 034) vancomycin sensitive; format: functional; in short: as §1
Enterococcus faecalis [6] = assay: In vitro antibacterial activity against Enterococcus faecalis ATCC 29212 (E. f. 153) vancomycin sensitive; format: functional; in short: as §2
Mus musculus [7] = assay: In vivo antibacterial activity in a murine systemic infection model; format: functional
In short: (§3)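 Female Swiss Albino mice (22–25 g, n = 6) were infected intraperitoneally with 0.5 mL S. aureus ATCC 29213. The inoculum was grown 2–3 h at 35 °C in BHI broth and adjusted to 100 × LD50 in 5% hog gastric mucin. Compound was suspended in 0.25% carboxymethyl cellulose and given orally 1 and 6 h post-infection; controls received saline. Cumulative mortality was scored over 48 h, and ED50 was derived by linear regression.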

Mus musculus [8] = assay: In vivo antibacterial activity in a murine systemic infection model (95%confidence limits); format: functional; in short: as §3

| Compound | MIC (Staphylococcus aureus [1]) | MIC (Enterococcus faecalis [2]) | MIC (Enterococcus faecium) | MIC (Staphylococcus aureus [3]) | MIC (Staphylococcus aureus [4]) | MIC (Enterococcus faecalis [5]) | MIC (Enterococcus faecalis [6]) | ED50 (Mus musculus [7]) | ED50 (Mus musculus [8]) |
| --- | --- | --- | --- | --- | --- | --- | --- | --- | --- |
| CCCC/C(S)=N\C[C@H]1CN(c2cc(F)c3c(c2)OC[C@@H]2CCCN32)C(=O)O1 | 2 µg/mL (≈ 4.91 µM) | 2 µg/mL (≈ 4.91 µM) | 2 µg/mL (≈ 4.91 µM) | 2 µg/mL (≈ 4.91 µM) | 4 µg/mL (≈ 9.82 µM) | 2 µg/mL (≈ 4.91 µM) |  |  |  |
| O=CNC[C@H]1CN(c2cc(F)c3c(c2)OC[C@@H]2CCCN32)C(=O)O1 | 4 µg/mL (≈ 11.9 µM) | 4 µg/mL (≈ 11.9 µM) | 8 µg/mL (≈ 23.9 µM) | 4 µg/mL (≈ 11.9 µM) | 8 µg/mL (≈ 23.9 µM) | 4 µg/mL (≈ 11.9 µM) |  |  |  |
| C=CC(=O)NC[C@H]1CN(c2ccc3c(c2)OC[C@@H]2CCCN32)C(=O)O1 |  | 8 µg/mL (≈ 23.3 µM) | 8 µg/mL (≈ 23.3 µM) | 4 µg/mL (≈ 11.6 µM) | 8 µg/mL (≈ 23.3 µM) | 8 µg/mL (≈ 23.3 µM) |  |  |  |
| CC(C)C(=O)NC[C@H]1CN(c2ccc3c(c2)OC[C@@H]2CCCN32)C(=O)O1 |  | 32 µg/mL (≈ 89 µM) | 32 µg/mL (≈ 89 µM) | 8 µg/mL (≈ 22.3 µM) | 16 µg/mL (≈ 44.5 µM) | 32 µg/mL (≈ 89 µM) |  |  |  |
| O=C(NC[C@H]1CN(c2ccc3c(c2)OC[C@@H]2CCCN32)C(=O)O1)C(F)F |  |  | 4 µg/mL (≈ 10.9 µM) | 2 µg/mL (≈ 5.44 µM) | 4 µg/mL (≈ 10.9 µM) | 4 µg/mL (≈ 10.9 µM) | 4 µg/mL (≈ 10.9 µM) |  |  |
| O=C1O[C@@H](C/N=C/S)CN1c1cc(F)c2c(c1)OC[C@@H]1CCCN21 | 1 µg/mL (≈ 2.85 µM) | 1 µg/mL (≈ 2.85 µM) | 2 µg/mL (≈ 5.69 µM) | 1 µg/mL (≈ 2.85 µM) | 1 µg/mL (≈ 2.85 µM) | 1 µg/mL (≈ 2.85 µM) |  | 9.07 mg/kg |  |
| CC(C)O/C(S)=N\C[C@H]1CN(c2cc(F)c3c(c2)OC[C@@H]2CCCN32)C(=O)O1 | 8 µg/mL (≈ 19.5 µM) |  | 8 µg/mL (≈ 19.5 µM) | 8 µg/mL (≈ 19.5 µM) | 8 µg/mL (≈ 19.5 µM) | 8 µg/mL (≈ 19.5 µM) | 8 µg/mL (≈ 19.5 µM) |  |  |
| C/C(S)=N\C[C@H]1CN(c2cc(F)c3c(c2)OC[C@@H]2CCCN32)C(=O)O1 | 0.5 µg/mL (≈ 1.37 µM) | 1 µg/mL (≈ 2.74 µM) | 1 µg/mL (≈ 2.74 µM) | 0.5 µg/mL (≈ 1.37 µM) | 0.5 µg/mL (≈ 1.37 µM) | 1 µg/mL (≈ 2.74 µM) |  | 30 mg/kg |  |
| CCC/C(S)=N\C[C@H]1CN(c2cc(F)c3c(c2)OC[C@@H]2CCCN32)C(=O)O1 | 2 µg/mL (≈ 5.08 µM) | 1 µg/mL (≈ 2.54 µM) | 1 µg/mL (≈ 2.54 µM) | 1 µg/mL (≈ 2.54 µM) | 2 µg/mL (≈ 5.08 µM) | 1 µg/mL (≈ 2.54 µM) |  | 30 mg/kg |  |
| O=C1O[C@@H](C/N=C(/S)N2CCSCC2)CN1c1cc(F)c2c(c1)OC[C@@H]1CCCN21 | 16 µg/mL (≈ 35.4 µM) | 16 µg/mL (≈ 35.4 µM) | 16 µg/mL (≈ 35.4 µM) | 16 µg/mL (≈ 35.4 µM) | 16 µg/mL (≈ 35.4 µM) | 16 µg/mL (≈ 35.4 µM) |  |  |  |
| CS/C(S)=N\C[C@H]1CN(c2cc(F)c3c(c2)OC[C@@H]2CCCN32)C(=O)O1 | 1 µg/mL (≈ 2.52 µM) | 1 µg/mL (≈ 2.52 µM) |  | 1 µg/mL (≈ 2.52 µM) | 2 µg/mL (≈ 5.03 µM) | 1 µg/mL (≈ 2.52 µM) | 1 µg/mL (≈ 2.52 µM) |  | 30 mg/kg |
| O=C(CC(F)(F)F)NC[C@H]1CN(c2cc(F)c3c(c2)OC[C@@H]2CCCN32)C(=O)O1 | 8 µg/mL (≈ 19.2 µM) | 4 µg/mL (≈ 9.58 µM) | 4 µg/mL (≈ 9.58 µM) | 4 µg/mL (≈ 9.58 µM) | 8 µg/mL (≈ 19.2 µM) | 4 µg/mL (≈ 9.58 µM) |  |  |  |
| O=C(CCl)NC[C@H]1CN(c2ccc3c(c2)OC[C@@H]2CCCN32)C(=O)O1 |  |  | 8 µg/mL (≈ 21.9 µM) | 2 µg/mL (≈ 5.47 µM) | 4 µg/mL (≈ 10.9 µM) | 4 µg/mL (≈ 10.9 µM) | 4 µg/mL (≈ 10.9 µM) |  |  |
| O=C(NC[C@H]1CN(c2ccc3c(c2)OC[C@@H]2CCCN32)C(=O)O1)C(Cl)Cl |  |  | 8 µg/mL (≈ 20 µM) | 4 µg/mL (≈ 9.99 µM) | 4 µg/mL (≈ 9.99 µM) | 8 µg/mL (≈ 20 µM) | 8 µg/mL (≈ 20 µM) |  |  |
| O=C1O[C@@H](C/N=C(/S)N2CCCC2)CN1c1cc(F)c2c(c1)OC[C@@H]1CCCN21 | 32 µg/mL (≈ 76.1 µM) | 32 µg/mL (≈ 76.1 µM) | 32 µg/mL (≈ 76.1 µM) | 32 µg/mL (≈ 76.1 µM) | 32 µg/mL (≈ 76.1 µM) | 32 µg/mL (≈ 76.1 µM) |  |  |  |
| CC(=O)NC[C@H]1CN(c2cc(F)c3c(c2)OC[C@@H]2CCCN32)C(=O)O1 | 2 µg/mL (≈ 5.72 µM) | 2 µg/mL (≈ 5.72 µM) | 4 µg/mL (≈ 11.4 µM) | 1 µg/mL (≈ 2.86 µM) | 2 µg/mL (≈ 5.72 µM) | 2 µg/mL (≈ 5.72 µM) |  | 8.6 mg/kg |  |
| CCCCCCC(=O)NC[C@H]1CN(c2cc(F)c3c(c2)OC[C@@H]2CCCN32)C(=O)O1 | 32 µg/mL (≈ 76.3 µM) | 32 µg/mL (≈ 76.3 µM) | 32 µg/mL (≈ 76.3 µM) | 32 µg/mL (≈ 76.3 µM) | 32 µg/mL (≈ 76.3 µM) | 32 µg/mL (≈ 76.3 µM) |  |  |  |
| CC(=O)NC[C@H]1CN(c2ccc(N3CCOCC3)c(F)c2)C(=O)O1 [LINEZOLID] |  |  | 2 µg/mL (≈ 5.93 µM) | 1 µg/mL (≈ 2.96 µM) |  |  |  | 3.91 mg/kg |  |
| CN[C@H](CC(C)C)C(=O)N[C@H]1C(=O)N[C@@H](CC(N)=O)C(=O)N[C@H]2C(=O)N[C@H]3C(=O)N[C@H](C(=O)N[C@H](C(=O)O)c4cc(O)cc(O)c4-c4cc3ccc4O)[C@H](O)c3ccc(c(Cl)c3)Oc3cc2cc(c3O[C@@H]2O[C@H](CO)[C@@H](O)[C@H](O)[C@H]2O[C@H]2C[C@](C)(N)[C@H](O)[C@H](C)O2)Oc2ccc(cc2Cl)[C@H]1O [VANCOMYCIN] |  |  | > 32 µg/mL |  |  | 2 µg/mL (≈ 1.38 µM) | 2 µg/mL (≈ 1.38 µM) |  | 3.93 mg/kg |
